Assay results collected from several papers.
Compare with care: the assays were run in different laboratories.
Organism: Staphylococcus aureus
Effect on: microbial growth

Structure (SMILES)	technique	strain	time	notes	MIC
COc1ccc2c(c1)CCc1c(C(=O)NCCc3nc4cc(C)ccc4[nH]3)n[nH]c1-2	–	–	–	–	> 128 µg/mL
COc1cc(OC)c2cc(C(=O)NCc3ccc(Br)cc3)cc(O)c2c1	broth dilution	ATCC29213 MSSA	–	–	32 µg/mL
COc1cc2nccc(Oc3ccc(NC(=O)NC4CC4)c(Cl)c3)c2cc1C(N)=O	–	NCTC8325	–	–	> 30 µM
O=C1NC(=S)S/C1=C\c1c2ccccc2c(-c2ccc(N(c3ccccc3)c3ccccc3)cc2)c2ccccc12	broth dilution	ATCC25923	–	–	> 1000 µg/mL
Cn1c(Nc2ccc(C(F)(F)F)cc2)nc2cc(Oc3ccnc(-c4ncc(C(F)(F)F)[nH]4)c3)ccc21	–	NCTC8325	–	–	30 µM
CC1=NN(CNc2ccc(O)cc2)C(=O)C1=NNn1c(-c2ccccc2)nc2ccccc2c1=O	broth dilution	–	24 h	–	53.5 µM
Cc1cc(C)c(NC(=O)Nc2ccc3c(c2)OC(F)(F)O3)c(C)c1	–	NCTC8325	–	–	> 100 µM
O=C1NC(=S)N/C1=C\c1c2ccccc2c(-c2ccc(N(c3ccccc3)c3ccccc3)cc2)c2ccccc12	broth dilution	ATCC6538	–	–	> 1000 µg/mL
Cc1ccc2nc(-c3ccccc3Cl)[nH]c2c1	broth dilution	ATCC29213 MSSA	–	–	64 µg/mL
C/C=C(\C)c1cc(OC(=O)c2c(C)c(Cl)c(O)c(Cl)c2O)c(C)c(O)c1C(=O)O	broth dilution	6917	–	–	> 64 µg/mL
CC(=O)c1c(C)c2cnc(Nc3ccc(N4CCNCC4)cn3)nc2n(C2CCCC2)c1=O	–	NCTC8325	–	–	> 30 µM
C/C=C(\C)c1cc(OC(=O)c2c(O)c(C)c(O)c(Cl)c2/C(C)=C/C)c(C)c(O)c1C(=O)O	broth dilution	CCARM3090	–	–	64 µg/mL
Cn1cc(NC(=O)C(CC(N)=O)NC(=O)c2ccc(NC(=O)c3ccc(C#N)cc3)cc2)cc1-c1nc2ccc(C(=O)Nc3ccc(C(=O)O)cc3)c(O)c2[nH]1 (stereo not drawn)	–	ATCC29213	–	–	> 64 µg/mL
COc1c(C)c(O)c(C)c(O)c1C(=O)/C=C/c1ccccc1	broth dilution	ATCC25923	–	–	2500 µg/mL
CC(C)CC(=O)Nc1n[nH]c2c1CN(C(=O)C1CCN(C)CC1)C2(C)C	–	NCTC8325	–	–	> 30 µM
Cc1ccc2nc(-c3cc(Br)ccc3O)[nH]c2c1	broth dilution	ATCC29213 MSSA	–	–	64 µg/mL
O=c1[nH]cc(F)c(=O)[nH]1	broth dilution	–	24 h	–	1 µg/mL
Oc1cccc(-c2nc3ccccc3[nH]2)c1	broth dilution	ATCC29213 MSSA	–	–	64 µg/mL
C/C=C(\C)c1cc(O)c(C)c(OC(=O)c2c(C)c(Cl)c(O)c(Cl)c2O)c1	broth dilution	MRSA	–	–	4 µg/mL
CN(C)[C@@H]1C(O)=C(C(N)=O)C(=O)[C@@]2(O)C(O)=C3C(=O)c4c(O)cccc4[C@@](C)(O)[C@H]3C[C@@H]12	–	129	–	clinical isolate	≤ 0.1 µM
Fc1ccc(-c2nc3ccccc3[nH]2)cc1	broth dilution	ATCC29213 MSSA	–	–	256 µg/mL

Structure (SMILES)	technique	strain	time	notes	MIC
O=C(Nc1ccc2c(c1)OC(F)(F)O2)Nc1ccc(Cl)c(C(F)(F)F)c1	–	NCTC8325	–	–	0.3 µM
O=[N+]([O-])c1cnc2ccc(F)cc2c1O	–	–	–	–	> 128 µg/mL
O=C(Nc1ccc2c(c1)OC(F)(F)O2)NC12CC3CC(CC(C3)C1)C2	–	NCTC8325	–	–	> 100 µM
Nc1c(C(=O)Nc2ccc(C3=NCCN3)cc2)cccc1C(=O)Nc1ccc(C2=NCCN2)cc1	–	–	–	–	> 64 µg/mL
Cc1ccc2nc(-c3ccc([N+](=O)[O-])cc3)n(Cc3ccccc3)c2c1	broth dilution	ATCC29213 MSSA	–	–	8 µg/mL
O=C(CCCCCCCCCC[P+](c1ccccc1)(c1ccccc1)c1ccccc1)Nc1cc(O)c(O)c(O)c1.[Br-]	broth dilution	ATCC43300 MRSA	18 h	–	2 µg/mL
CC(C)Oc1c(NC(=O)c2ccc(NC(=O)[C@H](CC(N)=O)NC(=O)c3ccc(NC(=O)c4ccc(NC(N)=O)cc4)cc3)cc2)ccc(C(=O)Nc2ccc(C(=O)O)cc2)c1O	–	ATCC29213	–	–	64 µg/mL
Cc1ccc(-n2nc(C(C)(C)C)cc2NC(=O)Nc2ccc(OCCN3CCOCC3)c3ccccc23)cc1	–	NCTC8325	–	–	> 30 µM
Cc1cc(Cl)cc2sc(N(CCCn3ccnc3)C(=O)c3ccc[nH]3)nc12	–	ATCC25923	–	–	1.3 µM
CC(C)Oc1c(NC(=O)c2ccc(NC(=O)[C@H](CC(N)=O)NC(=O)c3ccc(NC(=O)c4ccc5c(c4)COC5=O)cc3)cc2)ccc(C(=O)Nc2ccc(C(=O)O)cc2)c1O	–	ATCC29213	–	–	1 µg/mL
Cc1ccc(C)n1-c1ccc(-c2nnco2)cc1	broth dilution	ATCC11632	18 h	–	2 µg/mL
Cc1ccc2nc(-c3cccc([N+](=O)[O-])c3)[nH]c2c1	broth dilution	ATCC29213 MSSA	–	–	64 µg/mL
COc1c(C)c(OC(=O)c2ccc(C)cc2)c(C)c(O)c1C(=O)/C=C/c1ccccc1	broth dilution	ATCC25923	–	–	5000 µg/mL
O=C(O)CN1C(=O)/C(=C/c2ccc(-c3ccc(N(c4ccccc4)c4ccccc4)cc3)cc2)NC1=S	broth dilution	ATCC43300	–	–	1.95 µg/mL
Cc1cc(/C=C2\Sc3ccccc3N2CCCN2CCC(C)CC2)c2ccccc2[n+]1C.[I-]	broth dilution	ATCCBAA44	–	–	1 µg/mL
CC(C)Oc1c(NC(=O)c2ccc(NC(=O)[C@H](CC(N)=O)NC(=O)c3ccc(NC(=O)c4ccc(NC(=O)c5ccc([N+](=O)[O-])cc5)cc4)cc3)cc2)ccc(C(=O)Nc2ccc(C(=O)O)cc2)c1O	–	ATCC29213	–	–	> 64 µg/mL
Cc1c(CN(C)C(=O)/C=C/c2cnc3c(c2)CC(CCN)C(=O)N3)oc2ccccc12.Cl (stereo not drawn)	broth dilution	ATCC29213	–	–	0.125 µg/mL
CC(C)Oc1c(NC(=O)c2ccc(NC(=O)[C@H](CC(N)=O)NC(=O)c3ccc(NC(=O)C(C)Sc4ccc(C#N)cc4)cc3)cc2)ccc(C(=O)Nc2ccc(C(=O)O)cc2)c1O (stereo partly drawn)	–	ATCC29213	–	–	> 64 µg/mL
Clc1ccc(NCc2ccc(Oc3ccccn3)cc2)cc1	–	–	–	–	> 3.1 µg/mL
O=C(O)CN1C(=O)/C(=C/c2c3ccccc3c(-c3ccc(N(c4ccccc4)c4ccccc4)cc3)c3ccccc23)SC1=S	broth dilution	ATCC6538	–	–	> 1000 µg/mL
CC[C@H]1OC(=O)[C@H](C)[C@@H](O[C@H]2C[C@@](C)(OC)[C@@H](O)[C@H](C)O2)[C@H](C)[C@@H](O[C@@H]2O[C@H](C)C[C@H](N(C)C)[C@H]2O)[C@](C)(O)C[C@@H](C)C(=O)[C@H](C)[C@@H](O)[C@]1(C)O	broth dilution	25923	–	–	0.59 µM
